Measurements as given in article PMC10797327 (RSC Advances, 2024).
pIC50: −log10 of the molar value.

Legend:
MTT cell viability assay = assay type: cell-based, murine; conditions: mouse, RAW264.7 macrophage cells
Summary of the method: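 RAW264.7 cells are cultured with test compound for 48 h, then viability is measured. CC50 is the concentration that reduces viability to 50%.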

IL-1β = IL-1β production in LPS-stimulated RAW264.7 cells; assay type: cell-based; conditions: Mus musculus, RAW264.7, 48 h, read-out: IC50 IL-1β
Summary of the method: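 RAW264.7 macrophages stimulated with LPS and cultured for 48 h with test compound. Cytokine production is measured, and IC50 is taken as the concentration that reduces cytokine production by 50%.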

Structure (SMILES): CC(=O)Oc1cccc2c1C(=O)c1c(OC(C)=O)cc(C(=O)O)cc1C2=O [Diacerein, diacerein]
- CC50 at 48 h (MTT cell viability assay): 151 µM
- pIC50 (IL-1β): 4.58
